Published values of several laboratories.
pEC50, pIC50: −log10 of the molar value. ≈ marks a conversion by molar mass, not a printed value.

CC1CC(C)(C)CC2(C1)SC(C)C(=O)N2NC(=O)c1[nH]c2ccc(Cl)cc2c1-c1ccccc1 (stereo not shown) — pEC50 (Enterovirus B; viral replication, inhibitor; Vero, B4): < 4.00
COc1ccc(/C=C\c2cc(F)c(OC)c(OC)c2)cc1O — GI50 (BXPC-3; cell growth or viability, SRB; 48 h): 0.745 mg/L (≈ 2.45 µM)
CN[C@@H]1[C@H](O)[C@H](NC)[C@H]2O[C@@]3(O)C(=O)C[C@@H](C)O[C@H]3O[C@@H]2[C@H]1O — MIC (Proteus mirabilis; microbial growth, broth dilution; ATCC25933): > 200 mg/L
C1COCCN1.COc1ccc(/C=C\c2cc(I)c(OC)c(I)c2)cc1OP(=O)(O)O — GI50 (BXPC-3; cell growth or viability, SRB; 48 h): 0.35 mg/L
Cl.Oc1cccc2c1[nH]c1c(C3=CC4(O)CC/C=C\CCCCN5CCC3C3(CC6/C=C\CCCCN6C43)C5)nccc12 (single isomer, unassigned; (+)) — IC50 (SK-MEL; cell growth or viability, neutral red; 48 h): 0.78 mg/L
COC(=O)c1cc(-c2cccc(NC(=S)Nc3ccccc3Cl)c2)on1 — MIC (Acinetobacter baumannii; microbial growth, broth dilution; BAA1605): > 64 mg/L
N#CC(C#N)=NNc1cccc(Cl)c1 — pIC50 (human Hepatocyte; cell growth or viability): 5.32
COc1ccc2[nH]cc(CCNc3nccc(Nc4cccc5c4ccn5C)n3)c2c1 — pIC50 (BXPC-3; cell growth or viability, fluorescence; 72 h): 8.10
COc1c(C)c2c(c(O)c1C/C=C(\C)CCC(=O)O)C(=O)OC2 — pEC50 (Enterovirus B; viral replication, inhibitor; Vero, B4): < 4.00
C=C1CC[C@H](O)C/C1=C/C=C1\CCC[C@]2(C)[C@@H]([C@H](C)CCCC(C)C)CC[C@@H]12 — pEC50 (Hepatitis C virus; viral replication, inhibitor, luciferase; GETYPE2A; 72 h, replicon): 4.91
CO[C@H]1/C=C/O[C@@]2(C)Oc3c(C)c(O)c4c(O)c(c(/C=N/N5CCN(C)CC5)c(O)c4c3C2=O)NC(=O)/C(C)=C\C=C\[C@H](C)[C@H](O)[C@@H](C)[C@@H](O)[C@@H](C)[C@H](OC(C)=O)[C@@H]1C — MIC (Mycobacterium kansasii; microbial growth; 6 days): < 0.78 µM
Cl.O[C@]12C=C(c3nccc4c3[nH]c3ccccc34)[C@@H]3CCN(CCCC/C=C\CC1)C[C@@]31C[C@@H]3/C=C\CCCCN3[C@H]12 — IC50 (SK-MEL; cell growth or viability, neutral red; 48 h): 0.57 mg/L
COC(=O)c1cc(-c2cccc(NC(=O)Nc3ccc(C(F)(F)F)cc3)c2)on1 — MIC (Acinetobacter baumannii; microbial growth, broth dilution; BAA1605): > 64 mg/L
Cc1ccc(-c2nc3ccc(C)cn3c2CC(=O)N(C)C)cc1 — MIC (Mycobacterium kansasii; microbial growth; 6 days): > 50 µM
COC(=O)c1cc(-c2cccc(NC(=S)NC3CCCCC3)c2)on1 — MIC (Acinetobacter baumannii; microbial growth, broth dilution; BAA1605): > 64 mg/L
COc1cccc2c1C(=O)c1c(O)c3c(c(O)c1C2=O)C[C@@](O)(C(=O)CO)C[C@@H]3O[C@H]1C[C@H](N)[C@H](O)[C@H](C)O1 — IC50 (SK-MEL; cell growth or viability; 48 h): 1.1 mg/L
